“Also recorded” adds a separate entry of the source. Where two headings read alike, the source gives them in different places.

Data set [1] deals with T. vaginalis. The settings on record: cited from earlier work.
Data set [2] has as its system T. vaginalis trophozoites of the metronidazole-sensitive strain G3. Nature of the data set: Resorufin-based drug sensitivity assay. It is filed as cell-based, Trichomonas vaginalis. Particulars: for EC50: Trichomonas vaginalis.
Data set [3] has as its system Human Embryonic Kidney (HEK) cells. As to the kind of experiment: Toxicity against Human Embryonic Kidney. It counts as cell-based. The settings on record: for S.I. (Selectivity Index): HEK versus T. vaginalis.
For data set [4] the following is noted: mouse models of Chagas' disease; cited from earlier work.
The test system of data set [5] is T. vaginalis. Nature of the data set: Fluorescence microscopy. It is filed as cell-based, Trichomonas vaginalis. The settings on record: 2×EC50. The essentials:
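Samples from the growth-curve cultures, taken at 8-h intervals, were centrifuged twice at 2600 × g for 10 min at 4 °C, with a PBS pH 7.4 wash in between. Cells were air-dried 30 min on poly-L-lysine slides, fixed 15 min in 4% paraformaldehyde/PBS, washed, and mounted in antifade medium with DAPI. Nuclear volumes were measured from Z-stacks. Cultures were passaged at 24 h to 1.32×10^5 cells/mL.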

The test system of data set [6] is T. foetus strain D1. Nature of the data set: In vitro activity against T. foetus. It counts as cell-based, Tritrichomonas foetus.
Data set [7] has as its system T. vaginalis strain F1623. As to the kind of experiment: In vitro activity against T. vaginalis F1623. It is filed as cell-based, Trichomonas vaginalis. The settings on record: T. vaginalis strain F1623, same assay as T. foetus.
In data set [8] the test system is T. foetus D1 trophozoites. As to the kind of experiment: Murine model of vaginal trichomonad infection. It is filed as in vivo, BALB/c mice. In a few lines: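 Freshly weaned (21–24 days) female BALB/c mice were infected intravaginally with 10^6 mid-log T. foetus D1 trophozoites in 5 µL growth medium. One day later they received five doses over three days (1 on day 1, 2 on each of days 2 and 3). Doses were either oral gavage of 25 mg/kg per dose as a suspension in 1% hypromellose, 50 µL, or intravaginal 50 µg in 5 µL; controls received solvent. Live trophozoites in 30 µL PBS vaginal washes were counted in a chamber on day 4.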

In data set [9] the test system is T. vaginalis trophozoites. As to the kind of experiment: Growth curve assay. The settings on record: 2×EC50, continuous exposure 56 h, passage after 24 h. It is filed as cell-based, Trichomonas vaginalis.
[10] abbreviates: read-out: EC50 T. vaginalis, resorufin assay, 24 h + 2 h, 2% O2/98% N2, average of at least 3 independent determinations and SD.
Where [11] appears, read: Homo sapiens, HEK293, read-out: EC50 HEK.
Setting [12] is: read-out: EC50 HEK, HEK cells, average of at least 3 independent determinations and SD.

On to 2-F, 2’-deoxyadenosine, for which, in data set [1], the antitrichomonal activity was approximately 100 nM.
In the case of 2’-F,2’-deoxyadenosine, the antitrichomonal efficacy result in data set [1] was “substantial antitrichomonal efficacy”.
`Nc1ncnc2c1ncn2[C@@H]1O[C@H](CO)[C@@H](O)[C@@H]1F` [2’-deoxy-2’-fluoroarabinoadenosine]: the antitrichomonal efficacy result in data set [1] is “substantial antitrichomonal efficacy”.
With `Nc1nc(F)nc2nc[nH]c12` [Compound 2-F-adenine, 2-F-adenine], the antitrichomonal activity in [1] is recorded as approximately 100 nM.
Regarding `Nc1ncnc2c1c(-c1ccc(Cl)c(Cl)c1)cn2[C@@H]1O[C@H](CO)[C@@H](O)[C@H]1O` [FH3147, 7-deaza,7-(3,4-dichlorophenyl)adenosine], the “in vitro anti-T. vaginalis activity (EC50) described in words” value (“in vitro anti-T. vaginalis activity” below) in data set [2] is “double-digit nanomolar”. In addition, the EC50 was 0.029 ± 0.003 µM in data set [2] (setting [10]) and more than 200 µM in data set [3] (setting [11]). For the same compound, in data set [3], the “S.I. (Selectivity Index)” value was >10,000.
In the case of `Nc1ncnc2c1c(-c1ccccc1F)cn2[C@@H]1O[C@H](CO)[C@@H](O)[C@H]1O` [FH7435], the EC50 in data set [3] (setting [12]) was more than 200 µM.
Same read-out and setting: for `Nc1ncnc2c1c(-c1cccc(Cl)c1)cn2[C@@H]1O[C@H](CO)[C@@H](O)[C@H]1O` [FH8459] the value was more than 200 µM; for `Nc1ncnc2c1c(-c1cc(Cl)cc(Cl)c1)cn2[C@@H]1O[C@H](CO)[C@@H](O)[C@H]1O` [FH8460], more than 200 µM.
As to `Nc1ncnc2c1c(-c1ccccc1)cn2[C@@H]1O[C@H](CO)C[C@H]1O` [FH8480], in data set [2], the “in vitro anti-T. vaginalis activity” value is recorded as “low micromolar”.
`Cc1ccc(-c2cn([C@@H]3O[C@H](CO)C[C@H]3O)c3ncnc(N)c23)cc1` [FH8481]: the “in vitro anti-T. vaginalis activity” value in [2] was “low micromolar”. The EC50 in data set [3] (setting [12]) is more than 200 µM.
As for `COc1ccc(-c2cn([C@@H]3O[C@H](CO)C[C@H]3O)c3ncnc(N)c23)cc1` [FH8494], the EC50 in [3] (setting [12]) is more than 200 µM.
As for `Nc1ncnc2c1c(-c1ccc(Cl)cc1)cn2[C@@H]1O[C@H](CO)C[C@H]1O` [FH8512], the EC50 in data set [3] (setting [12]) was more than 200 µM. In addition, the “ill effects on the animals” value in data set [4] is reported as “without any apparent ill effects”.
With `Nc1ncnc2c1c(-c1ccc(Cl)c(Cl)c1)cn2[C@@H]1O[C@H](CO)C[C@H]1O` [FH8513], the EC50 in [3] (setting [12]) is more than 200 µM.
The same measure, in the same setting: the same measure for `CC(C)c1ccc(-c2cn([C@@H]3O[C@H](CO)C[C@H]3O)c3ncnc(N)c23)cc1` [FH9574]: 94 ± 9 µM; for `Nc1ncnc2c1c(-c1ccc3ccccc3c1)cn2[C@@H]1O[C@H](CO)C[C@H]1O` [FH9575]: 44 ± 5 µM.
On to `Nc1ncnc2c1c(-c1ccc(C(F)(F)F)cc1)cn2[C@@H]1O[C@H](CO)C[C@H]1O` [FH9576], for which, in [3] (setting [12]), the EC50 amounted to 148 ± 22 µM. For the same compound, the “cell morphology / nuclei (DAPI)” value in [5] (16 h continuous incubation) is given as “cells still looked normal at 16 h”.
Consider `Nc1ncnc2c1c(-c1ccc(OC(F)(F)F)cc1)cn2[C@@H]1O[C@H](CO)C[C@H]1O` [FH9577], for which the results for the “cell morphology / nuclei (DAPI)” value in data set [5] (16 h continuous incubation) and in data set [5] (24 h continuous incubation) were “looked healthy at 16 h” and “clearly displayed multiple nuclei at 24 h”, respectively.
With `Nc1ncnc2c1c(-c1ccc(Cl)cc1Cl)cn2[C@@H]1O[C@H](CO)C[C@H]1O` [FH9581], the EC50 in data set [3] (setting [12]) was more than 200 µM.
On the same count and under the same terms, for `Nc1ncnc2c1c(-c1ccc([N+](=O)[O-])cc1)cn2[C@@H]1O[C@H](CO)C[C@H]1O` [FH9582] the value was more than 200 µM; for `Nc1ncnc2c1c(-c1cccc(Cl)c1)cn2[C@@H]1O[C@H](CO)C[C@H]1O` [FH10641], more than 200 µM; for `Cc1ccc(-c2cn([C@@H]3O[C@H](CO)C[C@H]3O)c3ncnc(N)c23)cc1Cl` [FH10644], 94 ± 9 µM.
For the compound `COc1ccc(-c2cn([C@@H]3O[C@H](CO)C[C@H]3O)c3ncnc(N)c23)cc1Cl` [FH10645], the EC50 in data set [3] (setting [12]) was more than 200 µM.
Still for that read-out and setting: the same measure for `CCc1ccc(-c2cn([C@@H]3O[C@H](CO)C[C@H]3O)c3ncnc(N)c23)cc1` [FH10647]: 133 ± 2 µM.
In the case of `Cc1cc(-c2cn([C@@H]3O[C@H](CO)C[C@H]3O)c3ncnc(N)c23)ccc1Cl` [FH10648], the EC50 in [3] (setting [12]) turned out to be 146 ± 13 µM.
In the case of `COc1cc(-c2cn([C@@H]3O[C@H](CO)C[C@H]3O)c3ncnc(N)c23)ccc1Cl` [FH10649], the EC50 in [3] (setting [12]) was 178 ± 6 µM.
Still for that read-out and setting: the same measure for `Cc1ccc(-c2cn([C@@H]3O[C@H](CO)C[C@H]3O)c3ncnc(N)c23)cc1C` [FH10653]: 168 ± 19 µM.
As for `Nc1ncnc2c1c(C1CCCCC1)cn2C1OC(CO)CC1O` (stereo not drawn) [FH10669], the “in vitro anti-T. vaginalis activity” value in data set [2] is given as “very weak activity”.
For `Nc1ncnc2c1c(-c1ccc(F)cc1)cn2[C@@H]1O[C@H](CO)C[C@H]1O` [FH10680], the “in vitro anti-T. vaginalis activity” value in [2] is recorded as “low micromolar”. Further, in [3] (setting [12]), the EC50 was more than 200 µM.
On to `Nc1ncnc2c1c(-c1ccc(F)c(Cl)c1)cn2[C@@H]1O[C@H](CO)C[C@H]1O` [FH10681], for which the EC50 in data set [3] (setting [12]) is more than 200 µM.
The same measure, in the same setting: the same measure for `Nc1ncnc2c1c(-c1ccc(F)c(F)c1)cn2[C@@H]1O[C@H](CO)C[C@H]1O` [FH10682]: more than 200 µM; for `Nc1ncnc2c1c(-c1ccc(Cl)c(F)c1)cn2[C@@H]1O[C@H](CO)C[C@H]1O` [FH10683]: 151 ± 1 µM; for `Nc1ncnc2c1c(-c1ccc(C(F)(F)F)cc1)cn2[C@@H]1O[C@H](CO)[C@@H](O)[C@H]1O` [FH11704]: more than 200 µM.
On the same count and under the same terms, for `Cc1ccc(-c2cn([C@@H]3O[C@H](CO)[C@@H](O)[C@H]3O)c3ncnc(N)c23)cc1C` [FH13820] the value was more than 200 µM; for `Nc1ncnc2c1c(-c1ccc(F)cc1)cn2[C@@H]1O[C@H](CO)[C@@H](O)[C@H]1O` [MS1001], more than 200 µM.
Take `Nc1ncnc2c1c(-c1ccccc1)cn2[C@@H]1O[C@H](CO)[C@@H](O)[C@H]1O` [TH1004, 7-deaza-7-phenyladenosine]: the EC50 is 0.44 ± 0.059 µM in [2] (setting [10]) and more than 200 µM in data set [3] (setting [11]). Besides, the “S.I. (Selectivity Index)” value in data set [3] is reported as more than 465. For the same compound, in [5] (24 h continuous incubation), the “cell morphology / nuclei (DAPI)” value was “the cell membrane appears to be disintegrating and multiple nuclei are present in some cells”.
Regarding `Cc1ccc(-c2cn([C@@H]3O[C@H](CO)[C@@H](O)[C@H]3O)c3ncnc(N)c23)cc1` [TH1011], the “in vitro anti-T. vaginalis activity” value in [2] is recorded as “double-digit nanomolar”. The EC50 in data set [3] (setting [12]) is more than 200 µM.
Consider `Nc1ncnc2c1c(-c1ccc(Cl)cc1)cn2[C@@H]1O[C@H](CO)[C@@H](O)[C@H]1O` [TH1012], for which the “in vitro anti-T. vaginalis activity” value in data set [2] was “double-digit nanomolar”. Further, the EC50 in data set [3] (setting [12]) is more than 200 µM; in data set [6], 13.9 µM; in [7], 0.18 µM. Also, in data set [8] (oral 5×25 mg/kg or topical 1%, 25 mg/kg), the “adverse effects during the treatment period” value is reported as “No adverse effects were observed; also recorded: without any apparent ill effects”. The “effect on infection (live trophozoites in vaginal washes on day 4)” value in [8] (topical intravaginal, 1% (50 μg per dose), five doses over three days) is “almost complete eradication of the infection; also recorded: almost completely eradicated the T. foetus infection; also recorded: strongly inhibited T. foetus infection in mice”. In addition, the “cell morphology / nuclei (DAPI)” value in data set [5] (24 h continuous incubation) is recorded as “displayed multiple nuclei at 24 h”. Besides, in data set [4], the “ill effects on the animals” value is “without any apparent ill effects”.
As to `COc1ccc(-c2cn([C@@H]3O[C@H](CO)[C@@H](O)[C@H]3O)c3ncnc(N)c23)cc1` [TH1013], the EC50 in data set [3] (setting [12]) is more than 200 µM.
For the compound `Nc1ncnc2c1ncn2[C@@H]1O[C@H](CO)[C@@H](O)[C@@H]1O` [adenine arabinoside], the antitrichomonal efficacy entry in data set [1] is on record as “substantial antitrichomonal efficacy”.
On to `Cc1ncc([N+](=O)[O-])n1CCO` [metronidazole, reference compound], for which the EC50 in data set [2] (BD pouch bags incubation, n=16) is 0.26 ± 0.02 µM; in [2] (confirmation experiments, n=9, unit inferred), 0.53 ± 0.1 µM; in data set [2] (in-pod incubation, n=16) it was 0.28 ± 0.02 µM; in [2] (introduction, hit criterion), approximately 0.3 µM. The “effect on T. vaginalis growth” value in data set [9] is “managed a modest amount of growth before arrest and population decline”.
